Reference: ChEMBL document CHEMBL1781959, “Synthesis and in vitro antitumor activity of substituted quinazoline and quinoxaline derivatives: search for anticancer agent” (Eur J Med Chem, 2011)

Test system: UACC-257
Assay: Cytotoxicity against human UACC257 cells after 48 hrs by SRB assay
Format: cell-based
Conditions: uacc-257, 48 h
Procedure, shortened: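 NCI-60 five-dose screen. Cells grown in RPMI 1640 with 5% FBS and 2 mM L-glutamine and pre-incubated 24 h; a time-zero plate is TCA-fixed. Drug added at 0.01, 0.1, 1, 10 and 100 µM (DMSO stock) for 48 h at 37 °C, 5% CO2. Fixed with cold TCA (10% final for adherent, 16% for suspension cells), stained with 0.4% SRB, A515. GI50, TGI and LC50 taken from dose-response curves.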

`O=c1c2ccccc2nc(-c2ccco2)n1/N=C/c1ccccc1Cl` was tested, and the LC50 was > 100 µM.
